Test results taken from ChEMBL document CHEMBL1629514, “Synthesis, biological activity, and evaluation of the mode of action of novel antitubercular benzofurobenzopyrans substituted on A ring” (Eur J Med Chem, 2010).
pIC50: −log10 of the molar value. Values after ≈ are worked out from the molar mass of the structure shown.

Experiments:
[1] = test system: Mycobacterium tuberculosis; experiment: Antimycobacterial activity against Mycobacterium tuberculosis H37Rv after 6 days by Microdilution Resazurin assay; assay type: functional; conditions: 144 h
Procedure, shortened: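 M. tuberculosis H37Rv grown in 7H9 with 10% ADC enrichment. Two-fold serial dilutions from 500 to 0.9 µg/mL, using DMSO stocks, in 7H9. Incubated at 37 °C for 6 days, then 0.01% resazurin added and incubated a further 24 h. MIC is the lowest concentration preventing the blue-to-pink colour change. DMSO growth controls and isoniazid (1 µg/mL to 1 ng/mL) were included.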

Vero = experiment: Cytotoxicity against african green monkey Vero cells assessed as cell growth after 48 hrs by hemocytometry; assay type: cell-based; conditions: Chlorocebus sabaeus
Procedure, shortened: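 VERO cells grown in DMEM with 10% v/v FBS plus penicillin/streptomycin, 37 °C, humidified 5% CO2. Log-phase cells seeded in 24-well plates and allowed to attach 3 h. Compounds diluted in DMSO (final ≤0.4% v/v) and tested at 10^-8 to 10^-4 M. Cells counted after 48 h. Two experiments in duplicate; mean used to derive IC50.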

[2] = Selectivity index, ratio of IC50 for african green monkey VERO cells to MIC95 for Mycobacterium tuberculosis H37Rv; assay type: functional
Procedure, shortened: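 VERO cells grown in DMEM with 10% FBS at 37 °C and 5% CO2. Seeded at 2×10^4 cells/mL and allowed to attach for 3 h. Compounds added at 10^-8 to 10^-4 M (DMSO ≤0.4% v/v) and cells counted by hemocytometer after 48 h. IC50 from means of two experiments in duplicate. SI is VERO IC50 divided by the M. tuberculosis MIC95.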

[3] = test system: Mycolicibacterium smegmatis; experiment: Antimycobacterial activity against Mycobacterium smegmatis mc2155 assessed as inhibition of mycolic acid biosynthesis at 1 to 25 ug/ml after 15 mins; assay type: functional
Procedure, shortened: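 Cell-free assay on cell wall extracts from bacteria washed in phosphate buffer and disrupted at 0.8 kbar, using 500 µg extract protein. Buffer was 100 mM potassium phosphate pH 7.0 with 3 mM MgCl2, 7 mM KHCO3, 7 mM ATP and 0.7 mM CoASH. Compounds (5% v/v DMSO final) preincubated 15 min at 37 °C, then [1-14C]acetate added for 60 min at 37 °C. Reactions saponified and mycolate profiles run on TLC; % inhibition taken against control. Thiolactomycin was the reference, run at two concentrations.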

[4] = test system: Mycolicibacterium smegmatis; experiment: Antimycobacterial activity against Mycobacterium smegmatis; assay type: functional
[5] = test system: Mycobacterium tuberculosis; experiment: Antimycobacterial activity against Mycobacterium tuberculosis; assay type: functional

Structure (SMILES)	MIC95 [1] [µM]	pIC50 (Vero)	Selectivity Index [2]	inhibition (INH) [3] [%]	MIC95 [4] [µg/mL]	MIC95 [5] [µg/mL]
CC(=O)c1ccc2oc3ccc4c(c3c2c1)CCC(C)(C)O4	> 340	–	–	–	–	–
CC1(C)C=Cc2c(ccc3oc4c(Cl)cccc4c23)O1	87.5 (≈ 24.9 µg/mL)	4.00	1.2	–	–	–
CC1(C)C=Cc2c(ccc3oc4cc(Br)ccc4c23)O1	37.5 (≈ 12.3 µg/mL)	–	93.3	–	–	–
CC1(C)C=Cc2c(ccc3oc4ccc(Cl)cc4c23)O1	353 (≈ 101 µg/mL)	3.54	0.8	–	–	–
CC1(C)C=Cc2c(ccc3oc4cccc(Cl)c4c23)O1	43.8 (≈ 12.5 µg/mL)	4.00	2.3	–	–	–
CC1(C)C=Cc2c(ccc3oc4c(O)cccc4c23)O1	23.5 (≈ 6.26 µg/mL)	5.48	0.1	–	–	–
CC1(C)C=Cc2c(ccc3oc4cc(O)ccc4c23)O1	23.5 (≈ 6.26 µg/mL)	5.04	0.4	–	–	–
CC1(C)C=Cc2c(ccc3oc4ccc(O)cc4c23)O1	47 (≈ 12.5 µg/mL)	5.30	0.1	–	–	–
CC1(C)C=Cc2c(ccc3oc4cccc(O)c4c23)O1	95 (≈ 25.3 µg/mL)	5.04	0.1	–	–	–
CC1(C)CCc2c(ccc3oc4ccc(O)cc4c23)O1	46.5 (≈ 12.5 µg/mL)	4.74	0.4	–	–	–
COc1cccc2c1oc1ccc3c(c12)C=CC(C)(C)O3	45 (≈ 12.6 µg/mL)	4.00	2.2	>60	–	–
COc1ccc2c(c1)oc1ccc3c(c12)C=CC(C)(C)O3	89 (≈ 24.9 µg/mL)	4.00	1.1	>60	–	–
COc1ccc2oc3ccc4c(c3c2c1)C=CC(C)(C)O4	45 (≈ 12.6 µg/mL)	4.00	2.2	>60	–	–
COc1cccc2oc3ccc4c(c3c12)C=CC(C)(C)O4	45 (≈ 12.6 µg/mL)	3.55	6.2	>60	–	–
COc1ccc2oc3cc4c(cc3c2c1)OC(C)(C)C=C4	89 (≈ 24.9 µg/mL)	–	83.2	–	–	–
CC1(C)C=Cc2c(ccc3c2oc2ccc4c(c23)C=CC(C)(C)O4)O1	> 300	–	–	–	–	–
CC1(C)C=Cc2c(ccc3oc4cc(-c5ccc6c(c5)oc5ccc7c(c56)C=CC(C)(C)O7)ccc4c23)O1	> 200	–	–	–	–	–
CC1(C)C=Cc2c(ccc3oc4ccncc4c23)O1	–	–	–	–	8 (≈ 31.8 µM)	16 (≈ 63.7 µM)
CC(=O)c1ccc2oc3ccc4c(c3c2c1)C=CC(C)(C)O4	> 1710	–	–	–	–	–
CC1(C)C=Cc2c(ccc3oc4ccccc4c23)O1	100 (≈ 25 µg/mL)	3.49	3.2	–	–	–
COc1cccc2c1C(=O)c1c(O)c3c(c(O)c1C2=O)C[C@@](O)(C(=O)CO)C[C@@H]3O[C@H]1C[C@H](N)[C@H](O)[C@H](C)O1 [DOXORUBICIN]	–	5.44	–	–	–	–
NNC(=O)c1ccncc1 [ISONIAZID]	1.8 (≈ 0.247 µg/mL)	< 4.00	–	–	–	–
